This is an account of results in ChEMBL document CHEMBL2401617, “Synthesis and biological evaluation of some novel thiazole compounds as potential anti-inflammatory agents” (2013).

Values after ≈ are worked out from the molar mass of the structure shown.

Holding throughout (type): functional
For assay [1], the system named is Serratia marcescens. Briefly: Antibacterial activity against Serratia marcescens IMRU 70 assessed as growth inhibition after 24 hrs by Kirby-Bauer disc diffusion method relative to ampicillin. Set-up: concentration or dose not given beside the values. Put shortly:
(§1)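 Modified Kirby-Bauer disc diffusion on Mueller-Hinton agar spread with broth culture at about 10^8 cells/ml. Blank 8.0 mm paper discs were impregnated with test solution. Ampicillin discs at the same concentration and solvent served as positive control, and solvent discs as negative control. Plates were incubated at 35–37 °C, and inhibition-zone diameter (mm) was read at 24 h by caliper. % activity index = zone relative to ampicillin.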

Assay [2] concerns Proteus mirabilis. As to the kind of experiment: Antibacterial activity against Proteus mirabilis NCTC 289 assessed as growth inhibition after 24 hrs by Kirby-Bauer disc diffusion method relative to ampicillin. Set-up: concentration or dose not given beside the values. The method in brief:
as §1

Assay [3] concerns Bacillus cereus. Briefly: Antibacterial activity against Bacillus cereus NCTC 14579 assessed as growth inhibition after 24 hrs by Kirby-Bauer disc diffusion method relative to ampicillin. The method in brief: as §1
The subject of assay [4] is Staphylococcus aureus. Briefly: Antibacterial activity against Staphylococcus aureus NCTC 7447 assessed as growth inhibition after 24 hrs by Kirby-Bauer disc diffusion method relative to ampicillin. Set-up: concentration or dose not given beside the values. The method in brief:
as §1

The test system of assay [5] is Rattus norvegicus. Briefly: Antiinflammatory activity in albino Wistar rat assessed as inhibition of carrageenan-induced paw oedema at 50 mg/kg, po administered 1 hr prior to carrageenan challenge measured at 4 hrs by plethysmometeric analysis relative to control. Put shortly: (§2)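 Albino Wistar rats of either sex (130–150 g), 6 per group, fasted 12 h with water ad libitum. Test compounds were given orally at 50 mg/kg as DMSO solution; controls received 1 ml 20% v/v DMSO. One hour later, 0.1 ml 1% w/v carrageenan in 0.9% saline was injected into the left hind paw plantar region. Plethysmometer volume was read at 0 and 1–4 h. % inhibition = [1 − (Vt/Vc)] × 100.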

The subject of assay [6] is Rattus norvegicus. Briefly: Antiinflammatory activity in albino Wistar rat assessed as inhibition of carrageenan-induced paw oedema at 50 mg/kg, po administered 1 hr prior to carrageenan challenge measured at 3 hrs by plethysmometeric analysis relative to control. Put shortly: as §2
Assay [7] deals with Rattus norvegicus. Briefly: Antiinflammatory activity in albino Wistar rat assessed as inhibition of carrageenan-induced paw oedema at 50 mg/kg, po administered 1 hr prior to carrageenan challenge measured at 2 hrs by plethysmometeric analysis relative to control. The method in brief:
as §2

The test system of assay [8] is Rattus norvegicus. Briefly: Antiinflammatory activity in albino Wistar rat assessed as inhibition of carrageenan-induced paw oedema at 50 mg/kg, po administered 1 hr prior to carrageenan challenge measured at 1 hr post carrageenan challenge by plethysmometeric analysis relative to control. The method in brief: as §2
The subject of assay [9] is Serratia marcescens. Briefly: Antibacterial activity against Serratia marcescens IMRU 70 assessed as growth inhibition after 24 hrs by Kirby-Bauer disc diffusion method. The method in brief:
as §1

The test system of assay [10] is Proteus mirabilis. Briefly: Antibacterial activity against Proteus mirabilis NCTC 289 assessed as growth inhibition after 24 hrs by Kirby-Bauer disc diffusion method. Put shortly:
as §1

Assay [11] concerns Bacillus cereus. As to the kind of experiment: Antibacterial activity against Bacillus cereus NCTC 14579 assessed as growth inhibition after 24 hrs by Kirby-Bauer disc diffusion method. The method in brief: as §1
For assay [12], the system named is Staphylococcus aureus. As to the kind of experiment: Antibacterial activity against Staphylococcus aureus NCTC 7447 assessed as growth inhibition after 24 hrs by Kirby-Bauer disc diffusion method. Put shortly: as §1
Assay [13] concerns Staphylococcus aureus. As to the kind of experiment: Antibacterial activity against Staphylococcus aureus NCTC 7447 assessed as growth inhibition by disc diffusion method.
Assay [14] relates to Rattus norvegicus. As to the kind of experiment: Antiinflammatory activity in albino Wistar rat assessed as inhibition of carrageenan-induced paw oedema at 10 mg/kg, po administered 1 hr prior to carrageenan challenge measured at 4 hrs by plethysmometeric analysis relative to control. Put shortly:
(§3)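 Albino Wistar rats of either sex (130–150 g), 6 per group, fasted 12 h with water ad libitum. Indomethacin 10 mg/kg was given orally in 1 ml 20% v/v DMSO; controls received vehicle. One hour later, 0.1 ml 1% w/v carrageenan in 0.9% saline was injected subplantar into the left hind paw. Paw volume was read by plethysmometer at 0 and 1–4 h. % inhibition = [1 − (Vt/Vc)] × 100.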

Assay [15] concerns Rattus norvegicus. Briefly: Antiinflammatory activity in albino Wistar rat assessed as inhibition of carrageenan-induced paw oedema at 10 mg/kg, po administered 1 hr prior to carrageenan challenge measured at 3 hrs by plethysmometeric analysis relative to control. The method in brief: as §3
Assay [16] has as its system Rattus norvegicus. Briefly: Antiinflammatory activity in albino Wistar rat assessed as inhibition of carrageenan-induced paw oedema at 10 mg/kg, po administered 1 hr prior to carrageenan challenge measured at 2 hrs by plethysmometeric analysis relative to control. The method in brief: as §3
The test system of assay [17] is Rattus norvegicus. Briefly: Antiinflammatory activity in albino Wistar rat assessed as inhibition of carrageenan-induced paw oedema at 10 mg/kg, po administered 1 hr prior to carrageenan challenge measured at 1 hr post carrageenan challenge by plethysmometeric analysis relative to control. Put shortly: as §3

On to `Nc1nc(-c2ccc(N3CCOCC3)cc2)cs1`, for which the Activity_index in assay [1] is 15.72%; in [2], 9.52%; in assay [3] it was 17.39%; in assay [4] it was 20.83%. The inhibition in vivo at 50 mg/kg in assay [5] was 86.8%; in assay [6] it was 75.3%; in assay [7], 31.7%; in assay [8], -17%. For the same molecule, the “diameter of the inhibition zone (DIZ)” value in assay [9] is given as 3 mm; in assay [10] it was 2 mm; in assay [11] it was 4 mm; in assay [12], 5 mm.
Consider `C/C(=N\NC1=NC(=O)C(C)S1)c1ccc(N2CCOCC2)cc1` (stereo not drawn), for which the Activity_index in assay [1] is on record as 10.52%; in assay [2], 9.52%; in [3] it was 21.74%; in assay [4] it was 20.83%. Also, the “diameter of the inhibition zone (DIZ)” value in [9] worked out at 2 mm; in assay [10], 2 mm; in [11] it was 5 mm; in assay [12] it was 5 mm.
As for `C/C(=N\NC1=NCC(=O)S1)c1ccc(N2CCOCC2)cc1`, the Activity_index in [1] is reported as 15.72%; in assay [2], 9.52%; in [3] it was 16.67%; in assay [4], 20.83%. For the same molecule, the inhibition in vivo at 50 mg/kg was determined as 78.2% in [5], 63.4% in assay [6], 28.6% in assay [7] and 29.5% in assay [8]. Besides, the “diameter of the inhibition zone (DIZ)” value in [9] is on record as 3 mm; in assay [10], 2 mm; in assay [11] it was 4 mm; in assay [12], 5 mm.
In the case of `C/C(=N\Nc1nc(C)cs1)c1ccc(N2CCOCC2)cc1`, the Activity_index in assay [1] is 15.72%; in assay [2], 9.52%; in [3] it was 13.04%; in assay [4] it was 20.83%. In addition, the “diameter of the inhibition zone (DIZ)” value in assay [9] worked out at 2 mm; in [10] it was 2 mm; in [11], 3 mm; in [12] it was 5 mm.
In the case of `C/C(=N\Nc1nc(-c2ccccc2)cs1)c1ccc(N2CCOCC2)cc1`, the Activity_index in assay [1] is given as 15.72%; in [2], 14.28%; in [3], 17.39%; in assay [4] it was 16.67%. Further, the inhibition in vivo at 50 mg/kg was 79.1% in [5], 62.2% in [6], 35% in [7] and -1.6% in [8]. Moreover, the “diameter of the inhibition zone (DIZ)” value in assay [9] was 2 mm; in [10], 3 mm; in assay [11] it was 4 mm; in assay [12], 4 mm.
Regarding `C/C(=N\NC(=O)CC#N)c1ccc(N2CCOCC2)cc1`, the Activity_index in assay [1] was found to be 15.72%; in assay [2], 14.28%; in assay [3] it was 17.39%; in assay [4], 75%. Besides, the MIC in assay [13] came to 40 µg/mL (≈ 140 µM). The “diameter of the inhibition zone (DIZ)” value in assay [9] is reported as 2 mm; in [10] it was 3 mm; in [11], 4 mm; in [12], 18 mm.
As to `C/C(=N/c1nc(-c2ccccc2)cs1)c1ccc(N2CCOCC2)cc1`, the Activity_index was 15.72% in assay [1], 14.28% in [2], 17.39% in [3] and 20.83% in assay [4]. Moreover, the inhibition in vivo at 50 mg/kg in [5] came to 81.6%; in assay [6], 59.8%; in assay [7], 22.9%; in assay [8], 27.2%. In addition, the “diameter of the inhibition zone (DIZ)” value is 2 mm in [9], 3 mm in [10], 4 mm in [11] and 5 mm in [12].
In the case of `C/C(=N\N=C1/N=C2OC(=O)C=C2S1)c1ccc(N2CCOCC2)cc1`, the Activity_index in assay [1] is given as 15.72%; in [2], 9.52%; in assay [3], 17.39%; in [4], 20.83%. Further, the inhibition in vivo at 50 mg/kg worked out at 85% in assay [5], 75.7% in [6], 50.6% in assay [7] and 23.3% in assay [8]. Further, the “diameter of the inhibition zone (DIZ)” value in [9] worked out at 3 mm; in assay [10], 2 mm; in assay [11], 4 mm; in assay [12], 5 mm.
Take `C/C(=N\NC1=NC(=O)CS1)c1ccc(N2CCOCC2)cc1`: the Activity_index is 15.72% in [1], 14.28% in assay [2], 17.39% in assay [3] and 16.67% in [4]. The inhibition in vivo at 50 mg/kg in assay [5] is 35.7%; in assay [6], 29%; in [7] it was -8%; in [8], -58.6%. Also, the “diameter of the inhibition zone (DIZ)” value is recorded as 3 mm in assay [9], 3 mm in [10], 4 mm in [11] and 4 mm in assay [12].
`C/C(=N\N=C(\N)S)c1ccc(N2CCOCC2)cc1`: the Activity_index is on record as 15.72% in [1], 9.52% in [2], 17.39% in assay [3] and 16.67% in assay [4]. The inhibition in vivo at 50 mg/kg in assay [5] was 83.6%; in assay [6], 55.7%; in assay [7], 23%; in assay [8], -35%. Also, the “diameter of the inhibition zone (DIZ)” value in [9] stood at 3 mm; in assay [10], 2 mm; in [11], 4 mm; in assay [12], 4 mm.
Turning to `COc1ccc2c(c1)c(CC(=O)O)c(C)n2C(=O)c1ccc(Cl)cc1` [INDOMETHACIN], the inhibition in vivo at 10 mg/kg in assay [14] was determined as 91.3%; in assay [15], 75.5%; in [16], 45.1%; in assay [17], 10.5%.
